Experimental data reported in ChEMBL document CHEMBL1156022, “Discovery of N-{N-[(3-cyanobenzene) sulfonyl]-4(R)-(3,3-difluoropiperidin-1-yl)-(l)-prolyl}-4-[(3',5'-dichloro-isonicotinoyl) amino]-(l)-phenylalanine (MK-0617), a highly potent and orally active VLA-4 antagonist” (Bioorg Med Chem Lett, 2009).
Each block holds one compound with its values, some of them ahead of it.

Key:
Rattus norvegicus [1] = assay: Receptor occupancy of VLA4 in rat at 1.5 mg/kg after 24 hrs; type: functional
Method in brief: (§1)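 Ethyl ester prodrug given orally to rats at 1.5 mpk; VLA-4 receptor occupancy measured at 12 h and 24 h post-dose.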

Integrin alpha-4/beta-1 [2] = molecular target: T1, Integrin alpha-4/beta-1 (Homo sapiens, UniProt P05556+P13612); assay: Displacement of [35S]-labeled ligand from VLA4 in human Jurkat cells washed with buffer containing non activating Ca2+ and Mg2+ by competitive binding assay; type: cell-based
T1 sequence (P05556 whole entry): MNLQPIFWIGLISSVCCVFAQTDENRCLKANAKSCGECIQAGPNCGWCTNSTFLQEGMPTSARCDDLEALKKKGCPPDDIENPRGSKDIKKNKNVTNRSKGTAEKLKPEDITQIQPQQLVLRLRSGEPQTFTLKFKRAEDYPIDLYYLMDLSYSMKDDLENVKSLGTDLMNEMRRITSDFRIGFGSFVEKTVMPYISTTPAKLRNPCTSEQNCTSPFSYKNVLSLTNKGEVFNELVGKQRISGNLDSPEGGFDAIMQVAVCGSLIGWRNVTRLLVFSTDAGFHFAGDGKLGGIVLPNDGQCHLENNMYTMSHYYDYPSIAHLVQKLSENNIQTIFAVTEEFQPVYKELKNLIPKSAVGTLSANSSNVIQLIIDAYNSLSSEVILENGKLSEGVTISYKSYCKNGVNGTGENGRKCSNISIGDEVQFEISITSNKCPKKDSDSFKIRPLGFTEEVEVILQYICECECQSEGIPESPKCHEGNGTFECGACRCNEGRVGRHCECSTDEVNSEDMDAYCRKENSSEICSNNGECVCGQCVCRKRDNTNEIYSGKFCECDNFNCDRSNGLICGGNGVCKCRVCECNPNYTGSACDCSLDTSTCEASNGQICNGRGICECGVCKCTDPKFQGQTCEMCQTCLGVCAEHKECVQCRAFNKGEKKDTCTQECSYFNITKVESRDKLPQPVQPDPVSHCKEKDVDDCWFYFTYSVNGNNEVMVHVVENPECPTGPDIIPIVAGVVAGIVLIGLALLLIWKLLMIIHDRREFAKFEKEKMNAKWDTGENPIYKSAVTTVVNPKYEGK
T1 sequence (P13612 whole entry): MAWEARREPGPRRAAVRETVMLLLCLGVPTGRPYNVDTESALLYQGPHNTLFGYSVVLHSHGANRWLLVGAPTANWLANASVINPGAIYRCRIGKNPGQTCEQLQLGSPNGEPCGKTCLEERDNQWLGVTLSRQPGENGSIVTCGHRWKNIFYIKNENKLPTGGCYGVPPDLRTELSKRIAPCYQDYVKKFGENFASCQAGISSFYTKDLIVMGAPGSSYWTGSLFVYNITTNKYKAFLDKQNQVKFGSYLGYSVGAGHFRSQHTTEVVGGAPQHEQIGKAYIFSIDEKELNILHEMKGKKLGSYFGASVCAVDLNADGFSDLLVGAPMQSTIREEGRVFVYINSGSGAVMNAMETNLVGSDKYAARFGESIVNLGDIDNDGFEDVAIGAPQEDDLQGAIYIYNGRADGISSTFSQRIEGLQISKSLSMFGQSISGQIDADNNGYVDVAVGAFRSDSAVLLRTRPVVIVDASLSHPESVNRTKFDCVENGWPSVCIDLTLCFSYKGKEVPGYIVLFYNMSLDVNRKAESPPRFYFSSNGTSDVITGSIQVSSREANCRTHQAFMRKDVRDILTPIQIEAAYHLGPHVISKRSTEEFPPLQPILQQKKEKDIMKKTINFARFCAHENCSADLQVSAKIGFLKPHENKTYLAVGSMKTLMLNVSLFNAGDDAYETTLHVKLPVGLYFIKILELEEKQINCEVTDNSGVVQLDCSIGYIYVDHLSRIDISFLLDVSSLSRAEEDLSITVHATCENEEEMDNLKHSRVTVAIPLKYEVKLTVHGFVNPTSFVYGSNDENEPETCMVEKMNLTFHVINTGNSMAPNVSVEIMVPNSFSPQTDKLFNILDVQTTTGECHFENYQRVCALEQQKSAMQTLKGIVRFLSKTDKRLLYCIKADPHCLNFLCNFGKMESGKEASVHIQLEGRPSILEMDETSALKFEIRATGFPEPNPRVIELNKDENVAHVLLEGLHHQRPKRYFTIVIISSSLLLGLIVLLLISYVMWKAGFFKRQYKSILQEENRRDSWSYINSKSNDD
Method in brief: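 Competition binding in Jurkat cells with a ³⁵S-labeled ligand, VLA-4 held non-activated in Ca²⁺/Mg²⁺ buffer; IC₅₀ reported; data are means of three independent runs or n = 1.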

Integrin alpha-4/beta-1 [3] = molecular target: T1, Integrin alpha-4/beta-1; assay: Receptor occupancy of VLA4 in whole blood washed with buffer containing activating Mn2+ at 37 degC after 3 hrs; type: tissue-based
Integrin alpha-4/beta-1 [4] = molecular target: T1, Integrin alpha-4/beta-1; assay: Displacement of [35S]-labeled ligand from VLA4 in human Jurkat cells washed with buffer containing activating Mn2+ by competitive binding assay; type: cell-based
[5] = tested on: Integrin alpha-4/beta-1 (Rattus norvegicus); assay: Receptor occupancy of VLA4 in rat whole blood washed with buffer containing non activating Ca2+ and Mg2+ at 37 degC after 12 hrs
Rattus norvegicus [6] = assay: Receptor occupancy of VLA4 in rat at 5 mg/kg, po after 12 hrs; type: functional
Method in brief: (§2)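 Parent acid given orally to rats at 5 mpk; VLA-4 receptor occupancy assayed at 12 h and 24 h after dosing.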

Integrin alpha-4/beta-1 [7] = molecular target: T1, Integrin alpha-4/beta-1; assay: Inhibition of VLA4 in human whole blood
Method in brief: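 Competitive binding run in human whole blood; IC₅₀ read-out.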

[8] = Bioavailability in rat at 5 mg/kg, po; type: ADME, organism-based; settings: in vivo
Rattus norvegicus [9] = assay: Receptor occupancy of VLA4 in rat at 5 mg/kg, po after 24 hrs; type: functional; method in brief: as §2
[10] = Plasma clearance in rat at 5 mg/kg, po; type: ADME, organism-based; design: dose 5 mg/kg, route oral
[11] = tested on: Integrin alpha-4/beta-1 (Rattus norvegicus); assay: Receptor occupancy of VLA4 in rat whole blood washed with buffer containing non activating Ca2+ and Mg2+ at 37 degC after 24 hrs
[12] = Cmax in rat at 5 mg/kg, po; type: ADME, organism-based; design: dose 5 mg/kg, route oral; settings: in vivo
Rattus norvegicus [13] = assay: AUC in rat at 5 mg/kg, po; type: ADME, organism-based, Plasma; design: dose 5 mg/kg, route oral; settings: in vivo
Rattus norvegicus [14] = assay: Receptor occupancy of VLA4 in rat at 1.5 mg/kg after 12 hrs; type: functional; method in brief: as §1

SMILES: CCOC(=O)[C@H](Cc1ccc(NC(=O)c2c(Cl)cncc2Cl)cc1)NC(=O)[C@@H]1C[C@@H](NC2CCC2)CN1S(=O)(=O)c1cccc(C#N)c1
Activity (Rattus norvegicus [1]): 25%

SMILES: N#Cc1cccc(S(=O)(=O)N2C[C@H](N3CCC(F)CC3)C[C@H]2C(=O)N[C@@H](Cc2ccc(NC(=O)c3c(Cl)cncc3Cl)cc2)C(=O)O)c1
IC50 (Integrin alpha-4/beta-1 [2]): 0.35 nM

SMILES: CCOC(=O)[C@H](Cc1ccc(NC(=O)c2c(Cl)cncc2Cl)cc1)NC(=O)[C@@H]1C[C@@H](N2CCCC(F)(F)C2)CN1S(=O)(=O)c1cccc(C#N)c1
Activity (Rattus norvegicus [1]): 60% | Activity (Rattus norvegicus [14]): 88%

SMILES: N#Cc1cccc(S(=O)(=O)N2C[C@H](N3CCC(F)(F)CC3)C[C@H]2C(=O)N[C@@H](Cc2ccc(NC(=O)c3c(Cl)cncc3Cl)cc2)C(=O)O)c1
IC50 (Integrin alpha-4/beta-1 [2]): 0.22 nM

SMILES: N#Cc1cccc(S(=O)(=O)N2C[C@H](N3CCCC3)C[C@H]2C(=O)N[C@@H](Cc2ccc(NC(=O)c3c(Cl)cncc3Cl)cc2)C(=O)O)c1
IC50 (Integrin alpha-4/beta-1 [2]): 0.22 nM

SMILES: N#Cc1cccc(S(=O)(=O)N2C[C@H](N3CC(F)C3)C[C@H]2C(=O)N[C@@H](Cc2ccc(NC(=O)c3c(Cl)cncc3Cl)cc2)C(=O)O)c1
IC50 (Integrin alpha-4/beta-1 [2]): 0.27 nM

SMILES: N#Cc1cccc(S(=O)(=O)N2C[C@H](N3CC[C@H](F)C3)C[C@H]2C(=O)N[C@@H](Cc2ccc(NC(=O)c3c(Cl)cncc3Cl)cc2)C(=O)O)c1
IC50 (Integrin alpha-4/beta-1 [2]): 0.24 nM

SMILES: N#Cc1cccc(S(=O)(=O)N2C[C@H](N3CC(F)(F)C3)C[C@H]2C(=O)N[C@@H](Cc2ccc(NC(=O)c3c(Cl)cncc3Cl)cc2)C(=O)O)c1
IC50 (Integrin alpha-4/beta-1 [2]): 0.9 nM

The next lines start with results.

IC50 (Integrin alpha-4/beta-1 [2]): 0.11 nM
SMILES: N#Cc1cccc(S(=O)(=O)N2C[C@H](N3CCCCC3)C[C@H]2C(=O)N[C@@H](Cc2ccc(NC(=O)c3c(Cl)cncc3Cl)cc2)C(=O)O)c1

IC50 (Integrin alpha-4/beta-1 [2]): 0.15 nM | Activity (Integrin alpha-4/beta-1 [3]): 95%
SMILES: N#Cc1cccc(S(=O)(=O)N2C[C@H](NC3CCC3)C[C@H]2C(=O)N[C@@H](Cc2ccc(NC(=O)c3c(Cl)cncc3Cl)cc2)C(=O)O)c1

IC50 (Integrin alpha-4/beta-1 [2]): 0.15 nM
SMILES: N#Cc1cccc(S(=O)(=O)N2C[C@H](N3CCC3)C[C@H]2C(=O)N[C@@H](Cc2ccc(NC(=O)c3c(Cl)cncc3Cl)cc2)C(=O)O)c1

IC50 (Integrin alpha-4/beta-1 [2]): 0.21 nM
SMILES: N#Cc1cccc(S(=O)(=O)N2C[C@H](N3CCCC(F)C3)C[C@H]2C(=O)N[C@@H](Cc2ccc(NC(=O)c3c(Cl)cncc3Cl)cc2)C(=O)O)c1 (stereo not given in full)

IC50 (Integrin alpha-4/beta-1 [4]): 0.02 nM | Activity [5]: 70% | IC50 (Integrin alpha-4/beta-1 [7]): 0.07 nM | bioavailability [8]: < 5% | CL/F [10]: > 100 mL/min/kg | Activity [11]: 40% | Cmax [12]: 27 nM | IC50 (Integrin alpha-4/beta-1 [2]): 0.03 nM | AUC (Rattus norvegicus [13]): 0.05 µM·h | Activity (Integrin alpha-4/beta-1 [3]): 95%
SMILES: N#Cc1cccc(S(=O)(=O)N2C[C@H](N3CCCC(F)(F)C3)C[C@H]2C(=O)N[C@@H](Cc2ccc(NC(=O)c3c(Cl)cncc3Cl)cc2)C(=O)O)c1
Activity (Rattus norvegicus [6]): 65% | Activity (Rattus norvegicus [9]): 22%

IC50 (Integrin alpha-4/beta-1 [2]): 0.12 nM
SMILES: N#Cc1cccc(S(=O)(=O)N2C[C@H](N3CC[C@@H](F)C3)C[C@H]2C(=O)N[C@@H](Cc2ccc(NC(=O)c3c(Cl)cncc3Cl)cc2)C(=O)O)c1

IC50 (Integrin alpha-4/beta-1 [2]): 0.1 nM
SMILES: N#Cc1cccc(S(=O)(=O)N2C[C@H](N3CCC(F)(F)C3)C[C@H]2C(=O)N[C@@H](Cc2ccc(NC(=O)c3c(Cl)cncc3Cl)cc2)C(=O)O)c1

IC50 (Integrin alpha-4/beta-1 [7]): 3.1 nM | IC50 (Integrin alpha-4/beta-1 [2]): 0.02 nM
SMILES: N#Cc1cccc(S(=O)(=O)N2C[C@H](N(CC(F)(F)F)C3CCC3)C[C@H]2C(=O)N[C@@H](Cc2ccc(NC(=O)c3c(Cl)cncc3Cl)cc2)C(=O)O)c1
